Results: ChEMBL document CHEMBL3745647, “Design, synthesis and biological evaluation of pyrazolyl-nitroimidazole derivatives as potential EGFR/HER-2 kinase inhibitors” (Bioorg Med Chem Lett, 2016)

Experiments:
[1] = system: HeLa; test: Antiproliferative activity against human HeLa cells after 12 hrs by MTT assay; type: functional, cell-based
[2] = Cytotoxicity against human HEK293T cells for 24 hrs by MTT assay; type: cell-based, HEK-293T
Procedure, shortened: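 293T human kidney epithelial cells exposed to multiple concentrations and viability read by MTT.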

[3] = Antiproliferative activity against mouse B16F10 cells after 12 hrs by MTT assay; type: functional, cell-based; conditions: B16-F10, 12 h
[4] = system: MCF7; test: Antiproliferative activity against human MCF7 cells after 12 hrs by MTT assay; type: functional, cell-based; conditions: MCF7, 12 h
[5] = system: HepG2; test: Antiproliferative activity against human HepG2 cells after 12 hrs by MTT assay; type: functional, cell-based; conditions: HepG2, 12 h
[6] = biological target: Receptor tyrosine-protein kinase erbB-2 (Homo sapiens, UniProt P04626); test: Inhibition of His-tagged human HER-2 cytoplasmic domain (676-1245 aa) (unknown origin) assessed as inhibition of autophosphorylation by TR-fluorometry
Chain of Receptor tyrosine-protein kinase erbB-2 (P04626 whole entry, the tested form may be a part): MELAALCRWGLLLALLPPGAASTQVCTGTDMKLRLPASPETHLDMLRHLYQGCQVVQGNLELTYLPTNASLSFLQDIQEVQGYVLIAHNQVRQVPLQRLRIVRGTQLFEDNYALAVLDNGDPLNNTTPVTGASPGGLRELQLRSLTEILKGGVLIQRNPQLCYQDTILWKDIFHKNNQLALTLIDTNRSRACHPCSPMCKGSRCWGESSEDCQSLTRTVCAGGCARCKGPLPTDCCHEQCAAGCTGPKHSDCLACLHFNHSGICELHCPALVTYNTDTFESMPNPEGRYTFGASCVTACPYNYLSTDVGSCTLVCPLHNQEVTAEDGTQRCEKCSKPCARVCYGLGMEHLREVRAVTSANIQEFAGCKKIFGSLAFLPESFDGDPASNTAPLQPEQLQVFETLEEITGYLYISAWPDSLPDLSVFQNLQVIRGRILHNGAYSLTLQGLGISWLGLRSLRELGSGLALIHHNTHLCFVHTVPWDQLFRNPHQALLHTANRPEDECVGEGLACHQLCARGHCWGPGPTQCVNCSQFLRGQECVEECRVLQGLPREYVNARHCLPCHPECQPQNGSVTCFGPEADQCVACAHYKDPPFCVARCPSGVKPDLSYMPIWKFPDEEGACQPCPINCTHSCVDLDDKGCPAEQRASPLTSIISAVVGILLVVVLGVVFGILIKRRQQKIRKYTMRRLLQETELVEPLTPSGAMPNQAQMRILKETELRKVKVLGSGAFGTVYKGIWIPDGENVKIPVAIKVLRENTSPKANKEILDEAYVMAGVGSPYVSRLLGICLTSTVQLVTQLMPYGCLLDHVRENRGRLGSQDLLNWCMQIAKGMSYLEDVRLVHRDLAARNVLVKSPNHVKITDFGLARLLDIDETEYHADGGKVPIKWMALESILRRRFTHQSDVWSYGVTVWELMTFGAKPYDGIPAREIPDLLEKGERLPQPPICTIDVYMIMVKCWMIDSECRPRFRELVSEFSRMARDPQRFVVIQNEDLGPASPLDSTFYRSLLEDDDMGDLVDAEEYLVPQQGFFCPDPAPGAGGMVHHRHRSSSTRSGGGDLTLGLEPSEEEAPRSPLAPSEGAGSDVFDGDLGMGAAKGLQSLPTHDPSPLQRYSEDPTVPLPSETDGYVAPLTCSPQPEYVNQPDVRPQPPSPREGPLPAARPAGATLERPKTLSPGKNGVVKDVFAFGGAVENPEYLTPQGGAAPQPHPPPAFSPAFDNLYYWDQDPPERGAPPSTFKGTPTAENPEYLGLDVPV

[7] = biological target: Epidermal growth factor receptor (Homo sapiens, UniProt P00533); test: Inhibition of His-tagged EGFR cytoplasmic domain (645-1186 aa) (unknown origin) assessed as inhibition of autophosphorylation by TR-fluorometry
Chain of Epidermal growth factor receptor (P00533 whole entry, the tested form may be a part): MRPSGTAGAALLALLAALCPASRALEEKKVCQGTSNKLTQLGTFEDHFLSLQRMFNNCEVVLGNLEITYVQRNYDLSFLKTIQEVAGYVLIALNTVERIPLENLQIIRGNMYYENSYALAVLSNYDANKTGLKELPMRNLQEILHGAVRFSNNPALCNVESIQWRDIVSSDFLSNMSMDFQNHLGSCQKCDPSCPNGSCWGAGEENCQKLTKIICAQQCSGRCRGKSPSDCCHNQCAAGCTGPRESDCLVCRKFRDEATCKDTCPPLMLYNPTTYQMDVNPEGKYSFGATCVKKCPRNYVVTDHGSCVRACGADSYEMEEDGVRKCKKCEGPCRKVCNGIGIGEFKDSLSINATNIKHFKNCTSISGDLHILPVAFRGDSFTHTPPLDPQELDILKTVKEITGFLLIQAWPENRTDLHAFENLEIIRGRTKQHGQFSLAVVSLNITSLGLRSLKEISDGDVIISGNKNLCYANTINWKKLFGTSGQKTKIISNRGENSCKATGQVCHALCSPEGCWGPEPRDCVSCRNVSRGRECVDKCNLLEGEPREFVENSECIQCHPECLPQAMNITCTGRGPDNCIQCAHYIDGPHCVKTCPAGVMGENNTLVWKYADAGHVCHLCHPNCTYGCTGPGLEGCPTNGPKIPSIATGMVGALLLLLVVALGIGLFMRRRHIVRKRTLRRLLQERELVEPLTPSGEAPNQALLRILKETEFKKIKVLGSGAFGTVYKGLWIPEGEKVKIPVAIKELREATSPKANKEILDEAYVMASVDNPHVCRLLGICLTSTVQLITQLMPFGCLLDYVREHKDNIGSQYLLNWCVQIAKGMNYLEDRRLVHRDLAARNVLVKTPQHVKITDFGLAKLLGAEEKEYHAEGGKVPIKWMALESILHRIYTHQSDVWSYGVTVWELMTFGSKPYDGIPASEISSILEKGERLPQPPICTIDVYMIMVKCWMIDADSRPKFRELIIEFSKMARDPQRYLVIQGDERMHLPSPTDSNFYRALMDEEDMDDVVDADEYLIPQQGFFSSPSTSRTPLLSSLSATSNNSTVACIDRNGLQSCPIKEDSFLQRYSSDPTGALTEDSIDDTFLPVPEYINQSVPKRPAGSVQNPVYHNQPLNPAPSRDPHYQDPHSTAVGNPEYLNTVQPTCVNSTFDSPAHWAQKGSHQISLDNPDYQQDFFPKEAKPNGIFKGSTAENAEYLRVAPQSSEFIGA

[8] = system: HeLa; test: Induction of apoptosis in human HeLa cells assessed as necrotic cells at 1.04 uM after 48 hrs by annexin-V-FITC/PI staining based flow cytometry (reference value: 3.82%); type: functional
Procedure, shortened: (§1)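 HeLa cells treated at 0.13, 0.26, 0.52 or 1.04 µM for 48 h, then collected and stained with annexin V-FITC/PI for flow cytometry. Early apoptotic cells are annexin V+/PI− (lower right quadrant) and late apoptotic cells are annexin V+/PI+ (upper right quadrant). Data are mean ± S.E.M. of three independent experiments.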

[9] = system: HeLa; test: Induction of apoptosis in human HeLa cells assessed as necrotic cells at 0.52 uM after 48 hrs by annexin-V-FITC/PI staining based flow cytometry (reference value: 3.82%); type: functional; procedure, shortened: as §1
[10] = system: HeLa; test: Induction of apoptosis in human HeLa cells assessed as necrotic cells at 0.26 uM after 48 hrs by annexin-V-FITC/PI staining based flow cytometry (reference value: 3.82%); type: functional; procedure, shortened: as §1
[11] = system: HeLa; test: Induction of apoptosis in human HeLa cells assessed as necrotic cells at 0.13 uM after 48 hrs by annexin-V-FITC/PI staining based flow cytometry (reference value: 3.82%); type: functional; procedure, shortened: as §1
[12] = system: HeLa; test: Induction of apoptosis in human HeLa cells assessed as late apoptotic cells at 1.04 uM after 48 hrs by annexin-V-FITC/PI staining based flow cytometry (reference value: 8.52%); type: functional; procedure, shortened: as §1
[13] = system: HeLa; test: Induction of apoptosis in human HeLa cells assessed as late apoptotic cells at 0.52 uM after 48 hrs by annexin-V-FITC/PI staining based flow cytometry (reference value: 8.52%); type: functional; procedure, shortened: as §1
[14] = system: HeLa; test: Induction of apoptosis in human HeLa cells assessed as late apoptotic cells at 0.26 uM after 48 hrs by annexin-V-FITC/PI staining based flow cytometry (reference value: 8.52%); type: functional; procedure, shortened: as §1
[15] = system: HeLa; test: Induction of apoptosis in human HeLa cells assessed as late apoptotic cells at 0.13 uM after 48 hrs by annexin-V-FITC/PI staining based flow cytometry (reference value: 8.52%); type: functional; procedure, shortened: as §1
[16] = system: HeLa; test: Induction of apoptosis in human HeLa cells assessed as early apoptotic cells at 1.04 uM after 48 hrs by annexin-V-FITC/PI staining based flow cytometry (reference value: 0.889%); type: functional; procedure, shortened: as §1
[17] = system: HeLa; test: Induction of apoptosis in human HeLa cells assessed as early apoptotic cells at 0.52 uM after 48 hrs by annexin-V-FITC/PI staining based flow cytometry (reference value: 0.889%); type: functional; procedure, shortened: as §1
[18] = system: HeLa; test: Induction of apoptosis in human HeLa cells assessed as early apoptotic cells at 0.26 uM after 48 hrs by annexin-V-FITC/PI staining based flow cytometry (reference value: 0.889%); type: functional; procedure, shortened: as §1
[19] = system: HeLa; test: Induction of apoptosis in human HeLa cells assessed as early apoptotic cells at 0.13 uM after 48 hrs by annexin-V-FITC/PI staining based flow cytometry (reference value: 0.889%); type: functional; procedure, shortened: as §1
[20] = system: HeLa; test: Induction of apoptosis in human HeLa cells assessed as viable cells at 1.04 uM after 48 hrs by annexin-V-FITC/PI staining based flow cytometry (reference value: 86.8%); type: functional; conditions: read-out: Activity; procedure, shortened: as §1
[21] = system: HeLa; test: Induction of apoptosis in human HeLa cells assessed as viable cells at 0.52 uM after 48 hrs by annexin-V-FITC/PI staining based flow cytometry (reference value: 86.8%); type: functional; conditions: read-out: Activity; procedure, shortened: as §1
[22] = system: HeLa; test: Induction of apoptosis in human HeLa cells assessed as viable cells at 0.26 uM after 48 hrs by annexin-V-FITC/PI staining based flow cytometry (reference value: 86.8%); type: functional; conditions: read-out: Activity; procedure, shortened: as §1
[23] = system: HeLa; test: Induction of apoptosis in human HeLa cells assessed as viable cells at 0.13 uM after 48 hrs by annexin-V-FITC/PI staining based flow cytometry (reference value: 86.8%); type: functional; conditions: read-out: Activity; procedure, shortened: as §1
[24] = system: HeLa; test: Induction of apoptosis in human HeLa cells after 48 hrs by annexin-V-FITC/PI staining based flow cytometry; type: functional, cell-based; procedure, shortened: as §1

Structure (SMILES)	IC50 [1]	CC50 at 24 h [2]	IC50 [3]	IC50 [4]	IC50 [5]	IC50 [6]	IC50 ([7]; read-out: IC50)	IC50 ([7]; read-out: pIC50 (converted))	also measured
CS(=O)(=O)CCNCc1ccc(-c2ccc3ncnc(Nc4ccc(OCc5cccc(F)c5)c(Cl)c4)c3c2)o1 [LAPATINIB]	0.12 µM	123 µM	0.21 µM	0.47 µM	0.27 µM	–	–	–	–
CC(=O)N1N=C(c2ccc(C)cc2)CC1c1ccc(C(=O)OCCn2c([N+](=O)[O-])cnc2C)cc1 (stereo unspecified)	76.8 µM	–	> 100 µM	70.7 µM	50.2 µM	13.2 µM	10.9 µM	10.9 µM	–
CC(=O)N1N=C(c2ccc(Cl)cc2)CC1c1ccc(C(=O)OC(C)Cn2c([N+](=O)[O-])cnc2C)cc1 (stereo unspecified)	15.6 µM	–	22.2 µM	8.82 µM	12.2 µM	9.96 µM	9.26 µM	9.27 µM	–
CC(=O)N1N=C(c2ccc(C(F)(F)F)cc2)CC1c1ccc(C(=O)OCCn2c([N+](=O)[O-])cnc2C)cc1 (stereo unspecified)	0.13 µM	98.9 µM	0.19 µM	0.96 µM	0.33 µM	0.51 µM	0.26 µM	–	Activity [8]: 0.43%; Activity [9]: 0.988%; Activity [10]: 0.688%; Activity [11]: 1.88%; Activity [12]: 26.7%; Activity [13]: 20.7%; Activity [14]: 21.9%; Activity [15]: 20.5%; Activity [16]: 54.2%; Activity [17]: 36.2%; Activity [18]: 26.7%; Activity [19]: 3.72%; viability at 1.04 µM [20]: 18.6%; viability at 0.52 µM [21]: 42.1%; viability at 0.26 µM [22]: 50.7%; viability at 0.13 µM [23]: 73.9%; Activity [24]: Dose-dependent effect
CC(=O)N1N=C(c2ccccc2)CC1c1ccc(C(=O)OC(C)Cn2c([N+](=O)[O-])cnc2C)cc1 (stereo unspecified)	45.2 µM	–	68.2 µM	49.9 µM	43.8 µM	17 µM	12.2 µM	12.2 µM	–
CC(=O)N1N=C(c2ccc(Cl)cc2)CC1c1ccc(C(=O)OCCn2c([N+](=O)[O-])cnc2C)cc1 (stereo unspecified)	4.13 µM	138 µM	4.82 µM	2.27 µM	3.31 µM	4.1 µM	7.37 µM	7.38 µM	–
CC(=O)N1N=C(c2ccc(C)cc2)CC1c1ccc(C(=O)OC(C)Cn2c([N+](=O)[O-])cnc2C)cc1 (stereo unspecified)	72.1 µM	–	> 100 µM	92.1 µM	58.1 µM	18.9 µM	25.6 µM	25.6 µM	–
CCOc1ccc(C2=NN(C(C)=O)C(c3ccc(C(=O)OCCn4c([N+](=O)[O-])cnc4C)cc3)C2)cc1 (stereo unspecified)	31.4 µM	–	38.9 µM	20.6 µM	19.3 µM	14.9 µM	15.2 µM	15.2 µM	–
CC(=O)N1N=C(c2ccc(F)cc2)CC1c1ccc(C(=O)OCCn2c([N+](=O)[O-])cnc2C)cc1 (stereo unspecified)	2.45 µM	118 µM	4.19 µM	1.67 µM	1.89 µM	4.07 µM	–	–	–
CC(=O)N1N=C(c2ccc(I)cc2)CC1c1ccc(C(=O)OCCn2c([N+](=O)[O-])cnc2C)cc1 (stereo unspecified)	7.53 µM	–	11.8 µM	4.85 µM	6.28 µM	2.75 µM	1.26 µM	1.26 µM	–
COc1ccc(C2=NN(C(C)=O)C(c3ccc(C(=O)OCCn4c([N+](=O)[O-])cnc4C)cc3)C2)cc1 (stereo unspecified)	27.9 µM	–	36.2 µM	30.2 µM	15.8 µM	17.3 µM	8.54 µM	8.55 µM	–
CC(=O)N1N=C(c2ccc([N+](=O)[O-])cc2)CC1c1ccc(C(=O)OC(C)Cn2c([N+](=O)[O-])cnc2C)cc1 (stereo unspecified)	3.78 µM	168 µM	12.2 µM	3.33 µM	3.62 µM	3.53 µM	1.45 µM	1.45 µM	–
CC(=O)N1N=C(c2ccc(Br)cc2)CC1c1ccc(C(=O)OC(C)Cn2c([N+](=O)[O-])cnc2C)cc1 (stereo unspecified)	11.8 µM	–	10.8 µM	8.92 µM	9.02 µM	8.27 µM	5.96 µM	5.97 µM	–
CC(=O)N1N=C(c2ccc(I)cc2)CC1c1ccc(C(=O)OC(C)Cn2c([N+](=O)[O-])cnc2C)cc1 (stereo unspecified)	25.6 µM	–	19.1 µM	9.77 µM	9.98 µM	12.7 µM	10.7 µM	10.7 µM	–
COc1ccc(C2=NN(C(C)=O)C(c3ccc(C(=O)OC(C)Cn4c([N+](=O)[O-])cnc4C)cc3)C2)cc1 (stereo unspecified)	35.1 µM	–	40.6 µM	28 µM	25.2 µM	12 µM	21.3 µM	21.3 µM	–
CC(=O)N1N=C(c2ccc(F)cc2)CC1c1ccc(C(=O)OC(C)Cn2c([N+](=O)[O-])cnc2C)cc1 (stereo unspecified)	7.42 µM	–	15.5 µM	5.21 µM	8.89 µM	8.54 µM	6.58 µM	6.59 µM	–
C#Cc1cccc(Nc2ncnc3cc(OCCOC)c(OCCOC)cc23)c1 [ERLOTINIB]	–	105 µM	–	–	–	–	–	–	–
CC(=O)N1N=C(c2ccccc2)CC1c1ccc(C(=O)OCCn2c([N+](=O)[O-])cnc2C)cc1 (stereo unspecified)	48.8 µM	–	62.7 µM	58.2 µM	42.2 µM	14 µM	9.58 µM	9.59 µM	–
CCOc1ccc(C2=NN(C(C)=O)C(c3ccc(C(=O)OC(C)Cn4c([N+](=O)[O-])cnc4C)cc3)C2)cc1 (stereo unspecified)	47.6 µM	–	46.6 µM	40.6 µM	38.8 µM	18.1 µM	26.9 µM	27 µM	–
CC(=O)N1N=C(c2ccc(Br)cc2)CC1c1ccc(C(=O)OCCn2c([N+](=O)[O-])cnc2C)cc1 (stereo unspecified)	2.82 µM	–	13.1 µM	5.56 µM	3.82 µM	3.45 µM	4.13 µM	4.13 µM	–
CC(=O)N1N=C(c2ccc(C(F)(F)F)cc2)CC1c1ccc(C(=O)OC(C)Cn2c([N+](=O)[O-])cnc2C)cc1 (stereo unspecified)	0.42 µM	92.6 µM	5.87 µM	2.18 µM	2.21 µM	5.62 µM	6.67 µM	6.68 µM	–
CC(=O)N1N=C(c2ccc([N+](=O)[O-])cc2)CC1c1ccc(C(=O)OCCn2c([N+](=O)[O-])cnc2C)cc1 (stereo unspecified)	0.15 µM	78.8 µM	0.38 µM	1.13 µM	1.75 µM	2.06 µM	0.6 µM	0.601 µM	–
